# According to ChEMBL document CHEMBL3244394, “N7-Substituted 7-aminoactinomycin D analogues. Synthesis and biological properties” (J Med Chem, 1978):
# *1 amine or outer side, *2 acyl side, *3 side chain or, on linkers, in order; H or OH if unused. Where a SMILES comes first, the peptide text is derived from it. Bridges are numbered along the chain shown (N, C = ends). Roman numbers before positions name the chains, in order. [ ]: non-standard residue; d: D form. Actinocin(9to1) = Cc1c2oc3c(C)ccc(C(=O)[*:1])c3nc-2c(C(=O)[*:2])c(N)c1=O; NMeV = CN[C@H](C(=O)O)C(C)C; Sar = CNCC(=O)O
# Legend:
# P388 [1] = assay: Antitumor activity against mouse P388 cells allografted in BDF1 hybrid mouse assessed as increase of host life span at 500 ug/kg qd for 4 days; type: functional; details: P388, 96 h
# In short: (§1)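 P388 leukemia, 10⁶ cells, implanted ip in male BDF₁ mice, seven per group. Compounds given in saline once daily on four successive days starting 1 day after implantation (qd 1-4).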
# [2] = Cytotoxicity against human CCRF-CEM cells; type: cell-based; details: read-out: ID50 (the source's name)
# In short: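 In vitro growth-inhibition assay on human lymphoblastic leukemia CCRF-CEM cells grown in suspension culture. The values are relative cytotoxicity.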
# P388 [3] = assay: Antitumor activity against mouse P388 cells allografted in BDF1 hybrid mouse assessed as increase of host life span at 75 ug/kg qd for 4 days; type: functional; details: P388, 96 h; in short: as §1
# P388 [4] = assay: Antitumor activity against mouse P388 cells allografted in BDF1 hybrid mouse assessed as increase of host life span at 1500 ug/kg qd for 4 days; type: functional; details: P388, 96 h; in short: as §1
# P388 [5] = assay: Antitumor activity against mouse P388 cells allografted in BDF1 hybrid mouse assessed as increase of host life span at 150 ug/kg qd for 4 days; type: functional; details: P388, 96 h; in short: as §1
# P388 [6] = assay: Antitumor activity against mouse P388 cells allografted in BDF1 hybrid mouse assessed as increase of host life span at 450 ug/kg qd for 4 days; type: functional; details: P388, 96 h; in short: as §1
# P388 [7] = assay: Antitumor activity against mouse P388 cells allografted in BDF1 hybrid mouse assessed as increase of host life span at 200 ug/kg qd for 4 days; type: functional; details: P388, 96 h; in short: as §1
# P388 [8] = assay: Antitumor activity against mouse P388 cells allografted in BDF1 hybrid mouse assessed as increase of host life span at 225 ug/kg qd for 4 days; type: functional; details: P388, 96 h; in short: as §1
# P388 [9] = assay: Antitumor activity against mouse P388 cells allografted in BDF1 hybrid mouse assessed as increase of host life span at 800 ug/kg qd for 4 days; type: functional; details: P388, 96 h; in short: as §1
Structure (SMILES),CC50 [2],other results
Cc1c2oc3c(C)c(NCc4ccc(C(F)(F)F)cc4)cc(C(=O)N[C@@H]4C(=O)N[C@H](C(C)C)C(=O)N5CCC[C@H]5C(=O)N(C)CC(=O)N(C)[C@@H](C(C)C)C(=O)O[C@@H]4C)c3nc-2c(C(=O)N[C@@H]2C(=O)N[C@H](C(C)C)C(=O)N3CCC[C@H]3C(=O)N(C)CC(=O)N(C)[C@@H](C(C)C)C(=O)O[C@@H]2C)c(N)c1=O,0.26 µg/mL,ILS at 0.5 mg/kg (P388 [1]): 100%
"Cc1c2oc3c(C)ccc(C(=O)N[C@@H]4C(=O)N[C@H](C(C)C)C(=O)N5CCC[C@H]5C(=O)N(C)CC(=O)N(C)[C@@H](C(C)C)C(=O)O[C@@H]4C)c3nc-2c(C(=O)N[C@@H]2C(=O)N[C@H](C(C)C)C(=O)N3CCC[C@H]3C(=O)N(C)CC(=O)N(C)[C@@H](C(C)C)C(=O)O[C@@H]2C)c(N)c1=O [DACTINOMYCIN] (I: T[dV]P[Sar][NMeV] / II: T[dV]P[Sar][NMeV]; ester I:1-I:C, II:1-II:C; linker I:N-II:N via Actinocin(9to1))",0.01 µg/mL,ILS at 0.075 mg/kg (P388 [3]): 122%
CCCCCCCCNc1cc(C(=O)N[C@@H]2C(=O)N[C@H](C(C)C)C(=O)N3CCC[C@H]3C(=O)N(C)CC(=O)N(C)[C@@H](C(C)C)C(=O)O[C@@H]2C)c2nc3c(C(=O)N[C@@H]4C(=O)N[C@H](C(C)C)C(=O)N5CCC[C@H]5C(=O)N(C)CC(=O)N(C)[C@@H](C(C)C)C(=O)O[C@@H]4C)c(N)c(=O)c(C)c-3oc2c1C,0.27 µg/mL,ILS at 1.5 mg/kg (P388 [4]): 73%
Cc1c2oc3c(C)c(N)cc(C(=O)N[C@@H]4C(=O)N[C@H](C(C)C)C(=O)N5CCC[C@H]5C(=O)N(C)CC(=O)N(C)[C@@H](C(C)C)C(=O)O[C@@H]4C)c3nc-2c(C(=O)N[C@@H]2C(=O)N[C@H](C(C)C)C(=O)N3CCC[C@H]3C(=O)N(C)CC(=O)N(C)[C@@H](C(C)C)C(=O)O[C@@H]2C)c(N)c1=O,0.085 µg/mL,ILS at 0.15 mg/kg (P388 [5]): 164%
Cc1c2oc3c(C)c(NCc4ccc(Cl)c(Cl)c4)cc(C(=O)N[C@@H]4C(=O)N[C@H](C(C)C)C(=O)N5CCC[C@H]5C(=O)N(C)CC(=O)N(C)[C@@H](C(C)C)C(=O)O[C@@H]4C)c3nc-2c(C(=O)N[C@@H]2C(=O)N[C@H](C(C)C)C(=O)N3CCC[C@H]3C(=O)N(C)CC(=O)N(C)[C@@H](C(C)C)C(=O)O[C@@H]2C)c(N)c1=O,0.22 µg/mL,ILS at 0.5 mg/kg (P388 [1]): 192%
Cc1c2oc3c(C)c(NCc4ccccn4)cc(C(=O)N[C@@H]4C(=O)N[C@H](C(C)C)C(=O)N5CCC[C@H]5C(=O)N(C)CC(=O)N(C)[C@@H](C(C)C)C(=O)O[C@@H]4C)c3nc-2c(C(=O)N[C@@H]2C(=O)N[C@H](C(C)C)C(=O)N3CCC[C@H]3C(=O)N(C)CC(=O)N(C)[C@@H](C(C)C)C(=O)O[C@@H]2C)c(N)c1=O,0.26 µg/mL,ILS at 0.45 mg/kg (P388 [6]): 145%
Cc1c2oc3c(C)c(NCc4ccc[nH]4)cc(C(=O)N[C@@H]4C(=O)N[C@H](C(C)C)C(=O)N5CCC[C@H]5C(=O)N(C)CC(=O)N(C)[C@@H](C(C)C)C(=O)O[C@@H]4C)c3nc-2c(C(=O)N[C@@H]2C(=O)N[C@H](C(C)C)C(=O)N3CCC[C@H]3C(=O)N(C)CC(=O)N(C)[C@@H](C(C)C)C(=O)O[C@@H]2C)c(N)c1=O,0.26 µg/mL,ILS at 0.2 mg/kg (P388 [7]): 90%
Cc1c2oc3c(C)c(NCc4cccc(Oc5ccccc5)c4)cc(C(=O)N[C@@H]4C(=O)N[C@H](C(C)C)C(=O)N5CCC[C@H]5C(=O)N(C)CC(=O)N(C)[C@@H](C(C)C)C(=O)O[C@@H]4C)c3nc-2c(C(=O)N[C@@H]2C(=O)N[C@H](C(C)C)C(=O)N3CCC[C@H]3C(=O)N(C)CC(=O)N(C)[C@@H](C(C)C)C(=O)O[C@@H]2C)c(N)c1=O,0.28 µg/mL,ILS at 0.225 mg/kg (P388 [8]): 130%
Cc1c2oc3c(C)c(NCc4ccco4)cc(C(=O)N[C@@H]4C(=O)N[C@H](C(C)C)C(=O)N5CCC[C@H]5C(=O)N(C)CC(=O)N(C)[C@@H](C(C)C)C(=O)O[C@@H]4C)c3nc-2c(C(=O)N[C@@H]2C(=O)N[C@H](C(C)C)C(=O)N3CCC[C@H]3C(=O)N(C)CC(=O)N(C)[C@@H](C(C)C)C(=O)O[C@@H]2C)c(N)c1=O,0.26 µg/mL,ILS at 0.2 mg/kg (P388 [7]): 90%
Cc1c2oc3c(C)c(NCc4ccccc4)cc(C(=O)N[C@@H]4C(=O)N[C@H](C(C)C)C(=O)N5CCC[C@H]5C(=O)N(C)CC(=O)N(C)[C@@H](C(C)C)C(=O)O[C@@H]4C)c3nc-2c(C(=O)N[C@@H]2C(=O)N[C@H](C(C)C)C(=O)N3CCC[C@H]3C(=O)N(C)CC(=O)N(C)[C@@H](C(C)C)C(=O)O[C@@H]2C)c(N)c1=O,0.25 µg/mL,ILS at 0.8 mg/kg (P388 [9]): 108%
Cc1c2oc3c(C)c(NCc4ccc(C(=O)O)cc4)cc(C(=O)N[C@@H]4C(=O)N[C@H](C(C)C)C(=O)N5CCC[C@H]5C(=O)N(C)CC(=O)N(C)[C@@H](C(C)C)C(=O)O[C@@H]4C)c3nc-2c(C(=O)N[C@@H]2C(=O)N[C@H](C(C)C)C(=O)N3CCC[C@H]3C(=O)N(C)CC(=O)N(C)[C@@H](C(C)C)C(=O)O[C@@H]2C)c(N)c1=O,0.26 µg/mL,ILS at 0.5 mg/kg (P388 [1]): 123%
